Source: ChEMBL document CHEMBL1156711, “Synthesis and cytotoxicity evaluation of some benzimidazole-4,7-diones as bioreductive anticancer agents” (Eur J Med Chem, 2008)

Assays:
HT-29 [1] = assay: Cytotoxicity against human HT29 cells after 72 hrs by MTT assay; assay type: functional, cell-based; details: HT-29, 72 h
In short: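 HT29 grown in DMEM with 10% FBS and 2 mM L-glutamine at 37 °C, 5% CO2. Seeded at 3000 cells/well and treated 24 h later; vehicle 0.1% DMSO in PBS. MTT 0.5 mg/mL for 3 h, DMSO solubilization, OD 550 nm, triplicates, corrected for MTT blank and normalized to untreated. IC50 by Chou–Talalay median-effect plot.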

HT-29 [2] = assay: Cytotoxicity against human HT29 cells after 72 hrs by MTT assay in presence of 2 uM dicoumarol; assay type: functional, cell-based; details: HT-29, 72 h

Row | Structure (SMILES) | IC50 (HT-29 [1]) [µM] | IC50 (HT-29 [2]) [µM]
1 | CO[C@@]12[C@H](COC(N)=O)C3=C(C(=O)C(C)=C(N)C3=O)N1C[C@@H]1N[C@@H]12 [MITOMYCIN] | 0.9 | 2.1
2 | CC1=C(C)C(=O)c2c(nc(CC(C)(C)[N+](=O)[O-])n2C)C1=O | > 100 | –
